In PMC12401554 (Archives of toxicology, 2023):

Columns and labels:
[1] = ref European Chemicals Agency (ECHA) Classification and Labelling Inventory; cited from earlier work
3D HepaRG spheroids [2] = test: HT flow-cytometry-based MN assay in 3D HepaRG spheroids; assay type: cell-based, human; conditions: for Fold increase of MN formation over the vehicle control: at the maximum concentration shown in the table
2D HepaRG cells [3] = test: CometChip assay; assay type: cell-based, human; conditions: 24-h exposure; for Fold increase of DNA damage over the vehicle control: at the maximum concentration shown in the table
3D HepaRG spheroids [4] = test: CometChip assay; assay type: cell-based, human; conditions: for Outcome, CometChip assay / Fold increase of DNA damage over the vehicle control: 24-h exposure; for Fold increase of DNA damage over the vehicle control: at the maximum concentration shown in the table; for BMC50 estimate for DNA strand breakage, rank among the eight nitrosamines: PROAST exponential model
2D HepaRG cells [5] = test: HT flow-cytometry-based MN assay in 2D HepaRG cells; assay type: cell-based, human; conditions: for Fold increase of MN formation over the vehicle control: at the maximum concentration shown in the table
3D HepaRG spheroids [6] = test: MultiFlow DNA damage assay; assay type: cell-based, human; conditions: 3D HepaRG cultures, PROAST exponential model
In short: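 Spheroids were exposed for 24 h in differentiation medium containing 100 ng/ml hEGF, then kept 5 days in the same medium without test compound. They were dissociated with Accutase and stained 1 h at room temperature for γH2A.X, phospho-H3 and P53, then analysed by flow cytometry. Responses are median-fluorescence fold-changes versus vehicle. BMC50 (50% increase over vehicle; 90% CI) came from exponential-model benchmark analysis with compound as covariate.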

[7] = ref IARC Monographs, Volumes 1–133; IARC 1978; cited from earlier work
rat [8] = conditions: ref Ambient water quality criteria for nitrosamines, US Environmental Protection Agency; cited from earlier work
Namalva cells = conditions: human Burkitt lymphoblastoid cell line, ref Janzowski et al. 1989; cited from earlier work
[9] = system: CYP2A6-expressing TK6 cells; conditions: ref Li et al. 2022; cited from earlier work
[10] = system: wild-type TK6 cells or TK6 cells transduced with human CYP1A1, 2A6, 2E1, or 3A4 genes; conditions: ref Li et al. 2022; cited from earlier work
rat [11] = conditions: ref Lhasa Carcinogenicity Database; cited from earlier work
[12] = system: animal species, including frog, rodent, rabbit, and monkey; conditions: ref Bogovski and Bogovski 1981; cited from earlier work
2D HepaRG cells [13] = test: ATP assay; assay type: cell-based, human; conditions: 24-h exposure, at concentrations up to 10 mM
In short: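 Differentiated HepaRG cells (passages 16–19) replated at 5 × 10^4 cells/well as 2D monolayers and treated 3 days after seeding. Exposure was 24 h at 37 °C in 5% CO2 in differentiation medium, with final DMSO ≤1%. Viability was read by CellTiter-Glo luminescence as %ATP relative to vehicle control, from at least three independent experiments.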

Sprague–Dawley rats = conditions: treated 5 days each week with 1.8 or 12 mg NDIPA for 50 or 40 weeks; ref Lijinsky and Taylor 1979; cited from earlier work
3D HepaRG spheroids [14] = test: ATP assay; assay type: cell-based, human; conditions: 24-h exposure, at concentrations up to 10 mM
In short: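 Differentiated HepaRG cells (passages 16–19) were seeded at 5 × 10^3 cells per spheroid in ultra-low-attachment plates. On Day 10, 7–8 spheroids were pooled per well and exposed for 24 h at 37 °C in 5% CO2, with final DMSO ≤1%. ATP was measured with the CellTiter-Glo 3D kit as % of vehicle control, from at least three independent experiments.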

| Compound | ECHA classification [1] | MN response (in words) (3D HepaRG spheroids [2]) | Outcome, MN assay (3D HepaRG spheroids [2]) | Fold increase of MN formation over the vehicle control (3D HepaRG spheroids [2]) [fold] | Outcome, CometChip assay (2D HepaRG cells [3]) | Fold increase of DNA damage over the vehicle control (2D HepaRG cells [3]) [fold] | Outcome, CometChip assay (3D HepaRG spheroids [4]) | Fold increase of DNA damage over the vehicle control (3D HepaRG spheroids [4]) [fold] | MN response (in words) (2D HepaRG cells [5]) | Outcome, MN assay (2D HepaRG cells [5]) | Fold increase of MN formation over the vehicle control (2D HepaRG cells [5]) [fold] | IARC group [7] | Oral rat LD50 (rat [8]) [mg/kg] | Phosphorylation of histone H2A.X (γH2A.X) [9] | Gold TD50 in rat (rat [11]) [mg/kg/day] | Micronucleus (MN) formation [9] | also measured |
| --- | --- | --- | --- | --- | --- | --- | --- | --- | --- | --- | --- | --- | --- | --- | --- | --- | --- |
| O=NN1CCN(C2CCCC2)CC1 [CPNP, N-cyclopentyl-4-nitrosopiperazine] | Carc.1B | negative | − (The ratio ≤ 1.5-fold (p ≥ 0.05 vs. vehicle control, green color)) | 1.4 | − (The ratio ≤ 1.5-fold (p ≥ 0.05 vs. vehicle control, green color)) | 0.9 | + + (2 ≤ ratio < 5) | 2.3 | negative | − (The ratio ≤ 1.5-fold (p ≥ 0.05 vs. vehicle control, green color)) | 1.4 | – | – | – | – | – | – |
| CCCCN(CCCC)N=O [NDBA, N-nitrosodibutylamine] | Carc.2 | – | + + (2 ≤ ratio < 5) | 2.3 | + + (2 ≤ ratio < 5) | 2.4 | + + (2 ≤ ratio < 5) | 2.8 | – | + (1.5 ≤ ratio < 2) | 1.5 | 2B | 1200 | increased | 0.691 | – | BMC50 value for γH2A.X responses, rank among the eight nitrosamines (3D HepaRG spheroids [6]): lowest; Lowest concentration increasing MN formation (Namalva cells): 10 µM; Lowest concentration increasing sister chromatid exchanges (Namalva cells): 1 µM; MN frequency [10]: didn’t increase |
| CCN(CC)N=O [NDEA, N-nitrosodiethylamine] | Carc.1A/1B; Muta.2 | – | + + (2 ≤ ratio < 5) | 2.2 | + + (2 ≤ ratio < 5) | 2.3 | + + (2 ≤ ratio < 5) | 2.6 | – | + (1.5 ≤ ratio < 2) | 1.7 | 2A | 280 | increased | 0.0265 | induced | Number of different animal species in which tumors were induced [12]: 26 |
| CC(C)N(N=O)C(C)C [NDIPA, N-nitrosodiisopropylamine] | Carc.1B; Muta.1B | negative | − (The ratio ≤ 1.5-fold (p ≥ 0.05 vs. vehicle control, green color)) | 1.2 | − (The ratio ≤ 1.5-fold (p ≥ 0.05 vs. vehicle control, green color)) | 1.1 | + (1.5 ≤ ratio < 2) | 1.8 | negative | − (The ratio ≤ 1.5-fold (p ≥ 0.05 vs. vehicle control, green color)) | 1.1 | – | 850 | increased | – | – | BMC50 value for γH2A.X responses, rank among the eight nitrosamines (3D HepaRG spheroids [6]): highest; Cytotoxicity (ATP assay) (2D HepaRG cells [13]): less than 30%; Carcinogenicity in Sprague–Dawley rats (in words) (Sprague–Dawley rats): weak carcinogen; BMC50 estimate for DNA strand breakage, rank among the eight nitrosamines (3D HepaRG spheroids [4]): highest; Cytotoxicity (ATP assay) (3D HepaRG spheroids [14]): less than 30% |
| CN(C)N=O [NDMA, N-nitrosodimethylamine] | Carc.1B | – | + + (2 ≤ ratio < 5) | – | + + (2 ≤ ratio < 5) | – | + + + (ratio ≥ 5 (p < 0.05, red color)) | – | – | + + (2 ≤ ratio < 5) | – | 2A | 40 | – | – | – | BMC50 estimate for %MN, rank among the five positive responses (3D HepaRG spheroids [2]; PROAST exponential model): lowest; BMC50 estimate for DNA strand breakage, rank among the eight nitrosamines (3D HepaRG spheroids [4]): lowest; Number of different animal species in which tumors were induced [12]: 16 |
| CCN(N=O)C(C)C [NEIPA, N-nitrosoethylisopropylamine] | Carc.1B | negative | − (The ratio ≤ 1.5-fold (p ≥ 0.05 vs. vehicle control, green color)) | 1.3 | − (The ratio ≤ 1.5-fold (p ≥ 0.05 vs. vehicle control, green color)) | 1.5 | + + (2 ≤ ratio < 5) | 2.4 | negative | − (The ratio ≤ 1.5-fold (p ≥ 0.05 vs. vehicle control, green color)) | 1.1 | – | 1100 | increased | – | induced | Cytotoxicity (ATP assay) (2D HepaRG cells [13]): less than 30%; Cytotoxicity (ATP assay) (3D HepaRG spheroids [14]): less than 30% |
| CN(CCCC(=O)O)N=O [NMBA, N-nitroso-N-methyl-4-aminobutyric acid] | Carc.2 | – | + (1.5 ≤ ratio < 2) | 1.8 | − (The ratio ≤ 1.5-fold (p ≥ 0.05 vs. vehicle control, green color)) | 1.0 | + + (2 ≤ ratio < 5) | 2.3 | – | − (The ratio ≤ 1.5-fold (p ≥ 0.05 vs. vehicle control, green color)) | 1.4 | – | – | increased | 0.982 | induced | – |
| CN(N=O)c1ccccc1 [NMPA, N-nitrosomethylphenylamine] | Carc.2 | – | + + (2 ≤ ratio < 5) | – | − (The ratio ≤ 1.5-fold (p ≥ 0.05 vs. vehicle control, green color)) | – | + + (2 ≤ ratio < 5) | – | – | − (The ratio ≤ 1.5-fold (p ≥ 0.05 vs. vehicle control, green color)) | – | – | 280 | increased | – | induced | – |
